Experimental data: PMC4674360 (Molecular cancer therapeutics, 2015)
“Also recorded” adds a separate entry of the source. Like-named read-outs stand apart in the source and are kept apart here.

Legend:
[1] = biological target: T1, murine Breast Cancer Resistance Protein (BCRP1) (Mus musculus, UniProt Q7TMS5); experiment: In vitro intracellular accumulation in BCRP1-overexpressing MDCKII cells; type: in vitro ADME; details: rucaparib 2 −M, prazosin 0.39 nM, 60 minutes at 37°C, mean ± SD, n = 5-6
T1 sequence (Q7TMS5 1-657): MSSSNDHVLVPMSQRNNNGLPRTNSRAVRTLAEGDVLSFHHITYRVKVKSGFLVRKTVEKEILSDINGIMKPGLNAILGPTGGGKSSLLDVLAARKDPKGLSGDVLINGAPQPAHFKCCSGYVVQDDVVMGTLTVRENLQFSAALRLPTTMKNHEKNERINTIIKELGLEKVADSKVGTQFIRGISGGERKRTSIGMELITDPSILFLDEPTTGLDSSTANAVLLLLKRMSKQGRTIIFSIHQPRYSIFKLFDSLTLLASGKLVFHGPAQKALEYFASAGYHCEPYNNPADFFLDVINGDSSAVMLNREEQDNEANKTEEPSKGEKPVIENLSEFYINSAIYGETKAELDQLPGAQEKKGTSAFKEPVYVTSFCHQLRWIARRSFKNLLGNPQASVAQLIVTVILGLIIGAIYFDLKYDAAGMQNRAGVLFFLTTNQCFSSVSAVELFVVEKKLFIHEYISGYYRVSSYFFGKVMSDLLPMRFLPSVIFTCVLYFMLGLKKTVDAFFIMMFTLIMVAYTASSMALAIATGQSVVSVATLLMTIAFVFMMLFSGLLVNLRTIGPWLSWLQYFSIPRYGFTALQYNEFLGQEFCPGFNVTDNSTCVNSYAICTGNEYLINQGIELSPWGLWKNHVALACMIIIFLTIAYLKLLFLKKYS
In short: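 MDCKII cells (vector control or murine Bcrp1-transfected) were seeded at 2 x 10^5/well and grown to 80% confluence. After washing in serum-free buffer, cells were preincubated 30 min ± 0.2 µM Ko143. They were then exposed to 2 µM test compound or 0.39 nM prazosin (substrate control) for 60 min at 37°C. Uptake was stopped with cold PBS and cells lysed in 1% Triton X-100. Intracellular drug was measured by LC-MS/MS and normalised to BCA protein; mean ± SD, n = 5-6.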

GL261 tumors = details: cited from earlier work
[2] = type: in vivo, mice; details: for half-life: mouse, 1 mg/kg
In short: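 Mice with orthotopic GBM12 xenografts got a single 1 mg/kg intraperitoneal dose. Plasma, liver and brain (tumour-injected and contralateral hemispheres) were collected and flash-frozen at 0, 60, 120, 360 and 1440 min after dosing. Drug levels were measured by LC-MS; values are the mean of 2 or 3 mice per time point.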

[3] = test system: GBM14, GBM43, GBM59 intracranial xenografts; experiment: Other orthotopic primary GBM xenograft lines, survival; type: in vivo, mice; details: three other primary GBM xenograft lines
In short: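 Patient-derived GBM lines were kept by serial passage in mice and implanted intracranially. Mice with established tumours were randomised, 10 per group, to four arms: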

[4] = Steady-state brain distribution in wild-type and Mdr1a/b-/-Bcrp1-/- mice; type: in vivo, FVB mice
In short: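 FVB wild-type and Mdr1a/b-/-Bcrp1-/- mice received the test compound for 48 h by intraperitoneal osmotic minipump at 5 µg/hr (pump stock 5 mg/mL in DMSO). Plasma and whole brain were flash-frozen. Brain was homogenised in 5% BSA, samples spiked with dasatinib internal standard and extracted in ethyl acetate, then assayed by positive-mode LC-MS/MS. Brain-to-plasma ratio reported as mean ± SD, n=4.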

PARP = PARP enzymatic activity in tissue homogenates after a single dose; type: in vivo, mice
[5] = Tolerability of chronic rucaparib with TMZ; type: in vivo, mice; details: IP, with 50 mg/kg PO TMZ
[6] = MALDI mass spectrometric imaging of drug distribution; type: in vivo, mice; details: thirty minutes after single 10 mg/kg IP dose
In short: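 Tumour-bearing mice got one 10 mg/kg IP dose and were euthanised 30 min later. Brain, liver and tumour were snap-frozen; 12 µm cryosections went onto ITO slides, with sister sections for H&E. DHB matrix was sprayed on (160 mg/mL in methanol/0.2% TFA 70:30). Imaging used a 12 T FT-ICR MS, positive ion mode, m/z 100-2500, 250 shots per spot, 80 µm pixels (brain, liver) and 100 µm (flank tumour).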

[7] = 26 (veliparib); ref 48 (E7016); cited from earlier work
PDGF-driven glioma = details: higher drug delivery into brain in knockout mice; cited from earlier work
GBM22 = details: cited from earlier work
[8] = test system: GBM12 orthotopic xenografts; experiment: GBM12 orthotopic xenograft survival; type: in vivo, mice; details: TMZ 50 mg/kg, rucaparib 1 mg/kg days 1-5 every 28 days × 3 cycles, placebo 16 days, p = 0.88
GBM12 flank xenografts = experiment: GBM12 flank xenograft tumor regrowth delay; type: in vivo, mice; details: TMZ 50 mg/kg days 1-5, rucaparib 1 mg/kg days 1-5, three 28 day cycles, placebo 32 days
[9] = 60 minutes, single 1 mg/kg dose

With COc1cc2nc(N3CCN(C(=O)c4ccco4)CC3)nc(N)c2cc1OC [prazosin] the “intracellular accumulation in BCRP1-overexpressing cells” value [1] was 16.8±1.4 % of control.

In the case of Cc1ccc2c(=O)c3cccc(CC(=O)O)c3oc2c1C [DMXAA, 5,6-dimethylxanthenone-4-acetic acid], the “effect on survival with intracranial GL261 tumors” value (GL261 tumors; intracranial) is listed as “no survival extension” and the “effect on subcutaneous GL261 tumors” value (GL261 tumors; subcutaneous) is listed as “significantly delayed tumor growth”.

In the case of CNCc1ccc(-c2[nH]c3cc(F)cc4c3c2CCNC4=O)cc1 [rucaparib], the “concentration in contralateral brain hemisphere” value [2, 9] is reported as 0.08 −M, the concentration in liver [2, 9] is reported as 11.05 −M and the “concentration in tumor-injected hemisphere” value [2, 9] is reported as 0.35 −M. For the same compound, the “concentration in tumor-injected hemisphere” value ([2]; 6 hours, single 1 mg/kg dose) was 0.23 −M, the “levels in normal brain” value ([2]; by 360 minutes after injection, single 1 mg/kg dose) was “undetectable” and the half-life ([2]; plasma, ip) was 90 min. The half-life ([2]; tumor-injected brain hemisphere, intraperitoneal) was 780 min, the “maximum plasma concentration relative to Cmax in humans (times lower)” value ([2]; single 1 mg/kg dose in mice versus human Cmax of ref 12) was “about four-five” and the “potentiation of TMZ by rucaparib” value [3] was “did not potentiate TMZ”. The Kp at 48 h ([4]; FVB, mouse, brain, ip, 5 µg/hr, brain to plasma ratio at steady state, Mdr1a/1b-/-;Bcrp1-/- (TKO) mice, 48-hour intraperitoneal infusion at 5 −g/hr, mean ± SD, n=4) was 1.61 ± 0.25, the “increase in the brain-to-plasma ratio in knockout versus wild-type mice” value ([4]; Mdr1a/b-/-Bcrp1-/- knockout mice) was roughly 20 fold and the “PARP activity in normal brain (contralateral hemisphere)” value (PARP; by 360 minutes after injection) was “recovered to baseline”. The “PARP activity in liver” value (PARP; reduced for several hours after single 1 mg/kg dose) was 5 % of baseline, the “PARP activity in tumor-injected hemisphere” value (PARP; remained suppressed at this level for 24 hours, single 1 mg/kg dose) was 50 % of baseline and the “highest dose tolerated for chronic administration” value [5] was 1 mg/kg. For the same compound, the “intracellular accumulation in BCRP1-overexpressing cells” value [1] was 14.5±5.2 % of control, the “rucaparib distribution in flank tumors by MALDI-MSI” value ([6]; GBM12 flank, n=2) was “homogeneous and high-level accumulation” and the “rucaparib distribution in orthotopic tumors by MALDI-MSI” value ([6]; GBM12 orthotopic, n=3) was “no appreciable rucaparib signal”. For the same compound, the “rucaparib distribution in normal brain by MALDI-MSI” value ([6]; adjacent normal brain, 10 mg/kg) was “no appreciable rucaparib signal; also recorded: below the limit of detection”.

In the case of O=c1[nH]nc2c3c(cccc13)Oc1ccc(CN3CCC(O)CC3)cc1-2 [E7016], the “blood brain barrier penetration” value [7] is listed as “significantly penetrate the blood brain barrier”.

For C[C@]1(c2nc3c(C(N)=O)cccc3[nH]2)CCCN1 [veliparib], the “blood brain barrier penetration” value [7] is given as “significantly penetrate the blood brain barrier”.

In the case of Cc1nc(Nc2ncc(C(=O)Nc3c(C)cccc3Cl)s2)cc(N2CCN(CCO)CC2)n1 [dasatinib], the “survival of tumor-bearing Mdr1a/b-/-Bcrp1-/- knockout mice compared to wild-type mice” value (PDGF-driven glioma) is listed as “significant improvement in survival”.

For C=CCn1c(=O)c2cnc(Nc3ccc(N4CCN(C)CC4)cc3)nc2n1-c1cccc(C(C)(C)O)n1 [MK-1775], the “sensitizing effect combined with temozolomide, flank models” value (GBM22; flank models) is given as “significant sensitizing effects” and the “sensitizing effect combined with temozolomide, GBM22” value (GBM22; orthotopic GBM22 (contrasted with flank)) is given as “no sensitizing effect”.

For Cn1nnc2c(C(N)=O)ncn2c1=O [TMZ, temozolomide], the median survival [8] was 68 days and the “Median time for tumor to exceed a 1000 mm^3 size endpoint” value (GBM12 flank xenografts) was 86 days.
